pIC50: −log10 of the molar value. The source made the active and inactive calls. The rule behind the calls is not given here.
How the values were obtained:
[1] = test system: A549; test: Downregulation of Q8NCR4 gene expression in human A549 cells at 21 nM after 12 hrs by microarray analysis relative to control; assay type: functional
Method in brief: (§1)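 A549 cells (RPMI-1640, 10% heat-inactivated FBS, penicillin/streptomycin, 37 °C, 5% CO2) seeded at 4 × 10^5 per 60 mm dish. Exposed 12 h to conjugate at 21, 26, 34 or 100 nM in medium with 0.1% DMSO, against 0.1% DMSO control. Whole-genome (~25 000 genes) expression profiled by microarray.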

[2] = test system: A549; test: Downregulation of SUPT3H gene expression in human A549 cells at 21 nM after 12 hrs by microarray analysis relative to control; assay type: functional; method in brief: as §1
[3] = test system: A549; test: Downregulation of HECW2 gene expression in human A549 cells at 21 nM after 12 hrs by microarray analysis relative to control; assay type: functional
Method in brief: (§2)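 A549 cells, 4 × 10^5 per 60 mm dish, were exposed to conjugate for 12 h in medium with 0.1% DMSO; vehicle control was 0.1% DMSO. Whole human genome (~25 000 genes) expression was profiled by microarray and expression compared with the control.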

[4] = test system: A549; test: Downregulation of FMN2 gene expression in human A549 cells at 21 nM after 12 hrs by microarray analysis relative to control; assay type: functional; method in brief: as §2
[5] = test system: A549; test: Downregulation of Q8N570_HUMAN gene expression in human A549 cells at 21 nM after 12 hrs by microarray analysis relative to control; assay type: functional; method in brief: as §1
[6] = test system: A549; test: Upregulation of Q6NTF7 gene expression in human A549 cells at 21 nM after 12 hrs by microarray analysis relative to control; assay type: functional
Method in brief: (§3)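 4 ×10^5 A549 cells seeded per 60 mm dish and treated 12 h with conjugate (21, 26, 34 or 100 nM) in medium; control medium contained 0.1% DMSO, with conjugates added as 0.1% DMSO solutions. Whole human genome (~25 000 genes) expression profiled by microarray against the DMSO control. A549 culture: RPMI-1640 with 10% heat-inactivated FBS, penicillin/streptomycin, 37 °C, 5% CO2.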

[7] = test system: A549; test: Downregulation of SLC25A21 gene expression in human A549 cells at 21 nM after 12 hrs by microarray analysis relative to control; assay type: functional; method in brief: as §1
[8] = test system: A549; test: Upregulation of MDM2 gene expression in human A549 cells at 21 nM after 12 hrs by microarray analysis relative to control; assay type: functional; method in brief: as §3
[9] = test system: A549; test: Upregulation of BTG2 gene expression in human A549 cells at 21 nM after 12 hrs by microarray analysis relative to control; assay type: functional; method in brief: as §3
[10] = test system: A549; test: Downregulation of NBEA gene expression in human A549 cells at 21 nM after 12 hrs by microarray analysis relative to control; assay type: functional; method in brief: as §2
[11] = test system: A549; test: Downregulation of CPNE4 gene expression in human A549 cells at 21 nM after 12 hrs by microarray analysis relative to control; assay type: functional; method in brief: as §2
[12] = test system: A549; test: Upregulation of CDKN1A gene expression in human A549 cells at 21 nM after 12 hrs by microarray analysis relative to control; assay type: functional; method in brief: as §3
[13] = test system: A549; test: Downregulation of SLC4A4 gene expression in human A549 cells at 21 nM after 12 hrs by microarray analysis relative to control; assay type: functional; method in brief: as §1
[14] = Cytotoxicity against human EBC1 cells assessed as cell growth inhibition after 48 hrs by microplate reader analysis; assay type: functional, cell-based; settings: EBC-1, 48 h
Method in brief: (§4)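 Medium was RPMI-1640 for EBC-1, A549 and DU145, and DMEM for PC-3, SK-N-SH and K562. Both media had 10% heat-inactivated FBS plus penicillin/streptomycin; cells were kept at 37 °C, 5% CO2. Cells were seeded at 5000/well and given compound from DMSO stock (final 0.1% DMSO) for 48 h. Viability was read by WST-8 colorimetry, absorbance at 450 and 600 nm, and IC50 determined.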

[15] = test system: A549; test: Downregulation of GABRA3 gene expression in human A549 cells at 21 nM after 12 hrs by microarray analysis relative to control; assay type: functional; method in brief: as §2
[16] = test system: Nucleic Acid; test: Induction of calf thymus DNA cleavage at 10 to 25 nM after 12 h by PAGE analysis; assay type: nucleic-acid assay; settings: in the assay text read “208-bp PCR fragment DNA” for “calf thymus DNA”
Method in brief: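 5′-Texas Red-labeled 208 bp PCR fragments alkylated in 5.0 mM sodium phosphate (pH 7.0) with 10% DMF, room temperature, 12 h. Quenched with calf thymus DNA and heated 95 °C for 5 min under neutral conditions. Recovered DNA in formamide loading dye, heated 95 °C 20 min, then run on 6% denaturing polyacrylamide gel with 6.0 M urea at 1.5 kV, 40 °C.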

[17] = test system: A549; test: Downregulation of RS29_HUMAN gene expression in human A549 cells at 21 nM after 12 hrs by microarray analysis relative to control; assay type: functional; method in brief: as §1
[18] = test system: A549; test: Upregulation of BBC3 gene expression in human A549 cells at 21 nM after 12 hrs by microarray analysis relative to control; assay type: functional; method in brief: as §1
[19] = test system: A549; test: Downregulation of NP_060463.1 gene expression in human A549 cells at 21 nM after 12 hrs by microarray analysis relative to control; assay type: functional; method in brief: as §2
[20] = test system: A549; test: Downregulation of NP_115632.1 gene expression in human A549 cells at 21 nM after 12 hrs by microarray analysis relative to control; assay type: functional; method in brief: as §2
[21] = test system: K562; test: Cytotoxicity against human K562 cells assessed as cell growth inhibition after 48 hrs by microplate reader analysis; assay type: functional, cell-based; settings: K562, 48 h; method in brief: as §4
[22] = test system: A549; test: Downregulation of Q5VY43 gene expression in human A549 cells at 21 nM after 12 hrs by microarray analysis relative to control; assay type: functional; method in brief: as §1
[23] = test system: A549; test: Upregulation of HES2 gene expression in human A549 cells at 21 nM after 12 hrs by microarray analysis relative to control; assay type: functional; method in brief: as §3
[24] = test system: PC-3; test: Cytotoxicity against human PC3 cells assessed as cell growth inhibition after 48 hrs by microplate reader analysis; assay type: functional, cell-based; settings: PC-3, 48 h; method in brief: as §4
[25] = test system: A549; test: Cytotoxicity against human A549 cells assessed as cell growth inhibition after 48 hrs by microplate reader analysis; assay type: functional, cell-based; settings: A549, 48 h; method in brief: as §4
[26] = test system: A549; test: Downregulation of SMYD3 gene expression in human A549 cells at 21 nM after 12 hrs by microarray analysis relative to control; assay type: functional; method in brief: as §1
[27] = test system: A549; test: Downregulation of MBD3L1 gene expression in human A549 cells at 21 nM after 12 hrs by microarray analysis relative to control; assay type: functional; method in brief: as §2
[28] = test system: A549; test: Downregulation of ACTG gene expression in human A549 cells at 21 nM after 12 hrs by microarray analysis relative to control; assay type: functional; method in brief: as §2
[29] = test system: SK-N-SH; test: Cytotoxicity against human SK-N-SH cells assessed as cell growth inhibition after 48 hrs by microplate reader analysis; assay type: functional, cell-based; method in brief: as §4
[30] = test system: A549; test: Upregulation of CST8 gene expression in human A549 cells at 21 nM after 12 hrs by microarray analysis relative to control; assay type: functional; method in brief: as §3
[31] = test system: A549; test: Upregulation of BTNL3 gene expression in human A549 cells at 21 nM after 12 hrs by microarray analysis relative to control; assay type: functional; method in brief: as §3
[32] = test system: A549; test: Upregulation of FDXR gene expression in human A549 cells at 21 nM after 12 hrs by microarray analysis relative to control; assay type: functional; method in brief: as §3
[33] = test system: A549; test: Downregulation of PTPRK gene expression in human A549 cells at 21 nM after 12 hrs by microarray analysis relative to control; assay type: functional; method in brief: as §1
[34] = test system: A549; test: Downregulation of FHIT gene expression in human A549 cells at 21 nM after 12 hrs by microarray analysis relative to control; assay type: functional; method in brief: as §2
[35] = test system: A549; test: Upregulation of HCK gene expression in human A549 cells at 21 nM after 12 hrs by microarray analysis relative to control; assay type: functional; method in brief: as §3
[36] = test system: DU-145; test: Cytotoxicity against human DU145 cells assessed as cell growth inhibition after 48 hrs by microplate reader analysis; assay type: functional, cell-based; settings: DU-145, 48 h; method in brief: as §4
[37] = test system: A549; test: Downregulation of RABGAP1L gene expression in human A549 cells at 21 nM after 12 hrs by microarray analysis relative to control; assay type: functional; method in brief: as §1

CC(=O)Nc1cc(C(=O)Nc2cn(C)c(C(=O)NCCC(=O)Nc3cn(C)c(C(=O)Nc4cc(C(=O)NCCCC(=O)Nc5cc(C(=O)Nc6cc(C(=O)Nc7cc(C(=O)Nc8ccc9[nH]c(C(=O)N%10CC(CCl)c%11c%10cc(O)c%10ccccc%11%10)cc9c8)n(C)c7)n(C)c6)n(C)c5)n(C)c4)n3)n2)n(C)c1 (racemic)
fold change (FC) [1]: 0.348 | fold change (FC) [2]: 0.268 | fold change (FC) [3]: 0.346 | fold change (FC) [4]: 0.344 | fold change (FC) [5]: 0.228 | fold change (FC) [6]: 7 | fold change (FC) [7]: 0.354 | fold change (FC) [8]: 5.4 | fold change (FC) [9]: 6.7 | fold change (FC) [10]: 0.274 | fold change (FC) [11]: 0.314 | fold change (FC) [12]: 5.2 | fold change (FC) [13]: 0.278 | pIC50 [14]: 7.47 | fold change (FC) [15]: 0.343 | Activity [16]: Active | fold change (FC) [17]: 0.234 | fold change (FC) [18]: 5.7 | fold change (FC) [19]: 0.303 | fold change (FC) [20]: 0.154 | pIC50 [21]: 8.11 | fold change (FC) [22]: 0.354 | fold change (FC) [23]: 10.6 | pIC50 [24]: 8.22 | pIC50 [25]: 7.67 | fold change (FC) [26]: 0.345 | fold change (FC) [27]: 0.294 | fold change (FC) [28]: 0.345 | pIC50 [29]: 7.82 | fold change (FC) [30]: 5.3 | fold change (FC) [31]: 2 | fold change (FC) [32]: 2 | fold change (FC) [33]: 0.334 | fold change (FC) [34]: 0.253 | fold change (FC) [35]: 4.3 | pIC50 [36]: 8.48 | fold change (FC) [37]: 0.132

From ChEMBL document CHEMBL2169747, “Synthesis and biological properties of highly sequence-specific-alkylating N-methylpyrrole-N-methylimidazole polyamide conjugates” (J Med Chem, 2012)
